# Source: ChEMBL document CHEMBL1157665, “Novel 4-thiazolidinone derivatives as potential antifungal and antibacterial drugs” (2010)
# Tests used:
# Aspergillus versicolor [1] = test: Antifungal activity against Aspergillus versicolor ATCC 11730 after 72 hrs by serial dilution method; type: functional; conditions: ATCC 11730, 72 h
# Outline: (§1)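 Fungi were kept on malt agar at 4 °C and sub-cultured monthly. Spores were washed off the agar with sterile 0.85% saline containing 0.1% Tween 80 (v/v). Modified microdilution in 96-well plates. MIC is the lowest concentration with no visible growth under the binocular microscope. Inoculum checked on malt agar for contamination and validity.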
# Penicillium ochrochloron [2] = test: Antifungal activity against Penicillium ochrochloron ATCC 9112 after 72 hrs by serial dilution method; type: functional; conditions: ATCC 9112, 72 h; outline: as §1
# Pseudomonas aeruginosa [3] = test: Antibacterial activity against Pseudomonas aeruginosa ATCC 27853 after 24 hrs; type: functional; conditions: ATCC 27853, 24 h
# Outline: (§2)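 Broth microdilution MIC in 96-well plates. Compounds in LB broth with bacterial inoculum of 1.0 × 10^4 cfu per well, from suspensions adjusted with sterile saline to 1.0 × 10⁵ CFU/ml. Incubated 24 h at […] as printed. MIC taken as the lowest concentration with no visible growth under the binocular microscope. OD at 655 nm also read against blank. Streptomycin and ampicillin as positive controls. Duplicate, repeated three times.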
# Staphylococcus aureus [4] = test: Antibacterial activity against Staphylococcus aureus ATCC 6538 after 24 hrs; type: functional; conditions: ATCC 6538, 24 h; outline: as §2
# Aspergillus flavus [5] = test: Antifungal activity against Aspergillus flavus ATCC 9643 after 72 hrs by serial dilution method; type: functional; conditions: ATCC 9643, 72 h; outline: as §1
# Aspergillus flavus [6] = test: Antifungal activity against Aspergillus flavus ATCC 9643 after 72 hrs by serial sub-cultivation method; type: functional; conditions: ATCC 9643, 72 h
# Outline: (§3)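 MFC was found by serial sub-cultivation of 2 µl into plates holding 100 µl broth per well, then incubation 72 h at 28 °C. MFC is the lowest concentration with no visible growth, taken as 99.5% killing of the original inoculum. Spore inocula came from malt agar cultures washed with 0.85% saline and 0.1% Tween 80.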
# Salmonella typhimurium [7] = test: Antibacterial activity against Salmonella Typhimurium ATCC 13311 after 24 hrs; type: functional, Salmonella enterica subsp. enterica serovar Typhimurium; conditions: Salmonella enterica, ATCC 13311, 24 h; outline: as §2
# Aspergillus fumigatus [8] = test: Antifungal activity against Aspergillus fumigatus plant isolate after 72 hrs by serial dilution method
# Escherichia coli [9] = test: Antibacterial activity against Escherichia coli ATCC 35210 after 72 hrs by serial sub-cultivation method; type: functional; conditions: ATCC 35210, 72 h
# Outline: (§4)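 MBC was found by serial sub-cultivation of 2 µl from the MIC wells into plates holding 100 µl broth per well, then incubation for 72 h. MBC is the lowest concentration with no visible growth, i.e. 99.5% killing of the original inoculum. Bacterial inoculum was 1.0 × 10^4 cfu per well in LB broth. Duplicate, repeated three times.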
# Micrococcus flavus [10] = test: Antibacterial activity against Micrococcus flavus ATCC 10240 after 24 hrs; type: functional; conditions: ATCC 10240, 24 h; outline: as §2
# Penicillium ochrochloron [11] = test: Antifungal activity against Penicillium ochrochloron ATCC 9112 after 72 hrs by serial sub-cultivation method; type: functional; conditions: ATCC 9112, 72 h; outline: as §3
# Listeria monocytogenes [12] = test: Antibacterial activity against Listeria monocytogenes NCTC 7973 after 72 hrs by serial sub-cultivation method; type: functional; conditions: NCTC 7973, 72 h; outline: as §4
# Escherichia coli [13] = test: Antibacterial activity against Escherichia coli ATCC 35210 after 24 hrs; type: functional; conditions: ATCC 35210, 24 h; outline: as §2
# Fulvia fulva [14] = test: Antifungal activity against Fulvia fulva TK 5318 after 72 hrs by serial sub-cultivation method; type: functional; conditions: TK 5318, 72 h; outline: as §3
# Proteus mirabilis [15] = test: Antibacterial activity against Proteus mirabilis after 24 hrs; type: functional; outline: as §2
# Aspergillus fumigatus [16] = test: Antifungal activity against Aspergillus fumigatus plant isolate after 72 hrs by serial sub-cultivation method
# Trichoderma viride [17] = test: Antifungal activity against Trichoderma viride IAM 5061 after 72 hrs by serial sub-cultivation method; type: functional; conditions: IAM 5061, 72 h; outline: as §3
# Salmonella typhimurium [18] = test: Antibacterial activity against Salmonella Typhimurium ATCC 13311 after 72 hrs by serial sub-cultivation method; type: functional, Salmonella enterica subsp. enterica serovar Typhimurium; conditions: Salmonella enterica, ATCC 13311, 72 h; outline: as §4
# Aspergillus niger [19] = test: Antifungal activity against Aspergillus niger ATCC 6275 after 72 hrs by serial dilution method; type: functional; conditions: ATCC 6275, 72 h; outline: as §1
# Aspergillus versicolor [20] = test: Antifungal activity against Aspergillus versicolor ATCC 11730 after 72 hrs by serial sub-cultivation method; type: functional; conditions: ATCC 11730, 72 h; outline: as §3
# Bacillus cereus [21] = test: Antibacterial activity against Bacillus cereus clinical isolate after 24 hrs; type: functional; outline: as §2
# Pseudomonas aeruginosa [22] = test: Antibacterial activity against Pseudomonas aeruginosa ATCC 27853 after 72 hrs by serial sub-cultivation method; type: functional; conditions: ATCC 27853, 72 h; outline: as §4
# Staphylococcus aureus [23] = test: Antibacterial activity against Staphylococcus aureus ATCC 6538 after 72 hrs by serial sub-cultivation method; type: functional; conditions: ATCC 6538, 72 h; outline: as §4
# Fulvia fulva [24] = test: Antifungal activity against Fulvia fulva TK 5318 after 72 hrs by serial dilution method; type: functional; conditions: TK 5318, 72 h; outline: as §1
# Bacillus cereus [25] = test: Antibacterial activity against Bacillus cereus clinical isolate after 72 hrs by serial sub-cultivation method; type: functional; outline: as §4
# Proteus mirabilis [26] = test: Antibacterial activity against Proteus mirabilis after 72 hrs by serial sub-cultivation method; type: functional; outline: as §4
# Talaromyces funiculosus [27] = test: Antifungal activity against Penicillium funiculosum ATCC 36839 after 72 hrs by serial sub-cultivation method; type: functional; conditions: ATCC 36839, 72 h; outline: as §3
# Aspergillus niger [28] = test: Antifungal activity against Aspergillus niger ATCC 6275 after 72 hrs by serial sub-cultivation method; type: functional; conditions: ATCC 6275, 72 h; outline: as §3
# Listeria monocytogenes [29] = test: Antibacterial activity against Listeria monocytogenes NCTC 7973 after 24 hrs; type: functional; conditions: NCTC 7973, 24 h; outline: as §2
# Talaromyces funiculosus [30] = test: Antifungal activity against Penicillium funiculosum ATCC 36839 after 72 hrs by serial dilution method; type: functional; conditions: ATCC 36839, 72 h; outline: as §1
# Trichoderma viride [31] = test: Antifungal activity against Trichoderma viride IAM 5061 after 72 hrs by serial dilution method; type: functional; conditions: IAM 5061, 72 h; outline: as §1
# Micrococcus flavus [32] = test: Antibacterial activity against Micrococcus flavus ATCC 10240 after 72 hrs by serial sub-cultivation method; type: functional; conditions: ATCC 10240, 72 h; outline: as §4
Structure (SMILES),MIC (Aspergillus versicolor [1]),MIC (Penicillium ochrochloron [2]),MIC (Pseudomonas aeruginosa [3]),MIC (Staphylococcus aureus [4]),MIC (Aspergillus flavus [5]),MFC (Aspergillus flavus [6]),MIC (Salmonella typhimurium [7]),MIC (Aspergillus fumigatus [8]),MBC (Escherichia coli [9]),MIC (Micrococcus flavus [10]),MFC (Penicillium ochrochloron [11]),MBC (Listeria monocytogenes [12]),MIC (Escherichia coli [13]),MFC (Fulvia fulva [14]),MIC (Proteus mirabilis [15]),MFC (Aspergillus fumigatus [16]),MFC (Trichoderma viride [17]),MBC (Salmonella typhimurium [18]),MIC (Aspergillus niger [19]),MFC (Aspergillus versicolor [20]),other results
O=C1N/C(=N/c2nc(C34CC5CC(CC(C5)C3)C4)cs2)S/C1=C\c1cccc([N+](=O)[O-])c1,16.1 µM,10.8 µM,21.5 µM,21.5 µM,16.1 µM,21.5 µM,10.8 µM,16.1 µM,21.5 µM,21.5 µM,21.5 µM,43 µM,21.5 µM,16.1 µM,43 µM,21.5 µM,10.8 µM,21.5 µM,10.8 µM,21.5 µM,MIC (Bacillus cereus [21]): 16.1 µM; MBC (Pseudomonas aeruginosa [22]): 43 µM; MBC (Staphylococcus aureus [23]): 43 µM; MIC (Fulvia fulva [24]): 10.8 µM; MBC (Bacillus cereus [25]): 21.5 µM; MBC (Proteus mirabilis [26]): 64.5 µM; MFC (Talaromyces funiculosus [27]): 21.5 µM; MFC (Aspergillus niger [28]): 21.5 µM; MIC (Listeria monocytogenes [29]): 21.5 µM; MIC (Talaromyces funiculosus [30]): 10.8 µM; MIC (Trichoderma viride [31]): 5.4 µM; MBC (Micrococcus flavus [32]): 43 µM
O=C1N/C(=N/c2nc(C34CC5CC(CC(C5)C3)C4)cs2)S/C1=C\c1ccc([N+](=O)[O-])cc1,16.1 µM,16.1 µM,21.5 µM,16.1 µM,16.1 µM,21.5 µM,21.5 µM,16.1 µM,43 µM,21.5 µM,21.5 µM,43 µM,21.5 µM,21.5 µM,43 µM,21.5 µM,21.5 µM,21.5 µM,10.8 µM,21.5 µM,MIC (Bacillus cereus [21]): 21.5 µM; MBC (Pseudomonas aeruginosa [22]): 43 µM; MBC (Staphylococcus aureus [23]): 43 µM; MIC (Fulvia fulva [24]): 16.1 µM; MBC (Bacillus cereus [25]): 21.5 µM; MBC (Proteus mirabilis [26]): 64.5 µM; MFC (Talaromyces funiculosus [27]): 21.5 µM; MFC (Aspergillus niger [28]): 21.5 µM; MIC (Listeria monocytogenes [29]): 21.5 µM; MIC (Talaromyces funiculosus [30]): 21.5 µM; MIC (Trichoderma viride [31]): 10.8 µM; MBC (Micrococcus flavus [32]): 21.5 µM
O=C1CS/C(=N/c2nc(C34CC5CC(CC(C5)C3)C4)cs2)N1,23.8 µM,6 µM,17.9 µM,23.8 µM,17.9 µM,23.8 µM,23.8 µM,11.9 µM,47.6 µM,23.8 µM,23.8 µM,47.6 µM,23.8 µM,11.9 µM,47.6 µM,23.8 µM,23.8 µM,47.6 µM,11.9 µM,33.5 µM,MIC (Bacillus cereus [21]): 17.9 µM; MBC (Pseudomonas aeruginosa [22]): 47.6 µM; MBC (Staphylococcus aureus [23]): 47.6 µM; MIC (Fulvia fulva [24]): 6 µM; MBC (Bacillus cereus [25]): 23.8 µM; MBC (Proteus mirabilis [26]): 71.7 µM; MFC (Talaromyces funiculosus [27]): 23.8 µM; MFC (Aspergillus niger [28]): 23.8 µM; MIC (Listeria monocytogenes [29]): 23.8 µM; MIC (Talaromyces funiculosus [30]): 17.9 µM; MIC (Trichoderma viride [31]): 11.9 µM; MBC (Micrococcus flavus [32]): 47.6 µM
